Data taken from ChEMBL document CHEMBL4715781, “Exploration of bivalent ligands targeting putative mu opioid receptor and chemokine receptor CCR5 dimerization” (Bioorg Med Chem, 2016).
One block for each molecule: values may come before it. Active and inactive are the calls of the source. The calls are words filed in the database; no cut-off is given here.

Assays:
[1] = test system: Human immunodeficiency virus 1; assay: Antiviral activity against HIV-1 BAL infected in human PBMC assessed as reduction in p24 production at 1 uM treated for 1 hr prior to viral infection and measured after 5 days by ELISA; assay type: functional, organism-based; settings: time 5.0 day
Method in brief: (§1)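 Ficoll-isolated human PBMCs plated at 1 × 10^5 cells/mL and stimulated 48 h with IL-2 (100 ng/mL) and PHA (5 µg/mL). Then polybrene (2 µg/mL) for 30 min, compound at 10, 100 or 1000 nM for 1 h, and infection with R5-tropic HIV-1 BaL (p24 1000 pg/mL). Supernatant and RIPA lysate p24 measured by ELISA at day 5. Dunnett's test against infection alone.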

Mu-type opioid receptor [2] = biological target: Mu-type opioid receptor (Mus musculus, UniProt P42866); assay: Displacement of [3H]NLX from mouse MOR expressed in CHO cell membrane incubated for 90 mins by liquid scintillation spectrophotometry; assay type: cell membranes
Method in brief: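 mMOR-CHO membranes incubated 90 min at 30 °C with 2 nM [3H]naloxone and varying unlabeled ligand. Bound ligand collected by rapid GF-B filtration with 3 ice-cold Tris washes and counted by scintillation (45% efficiency). Competitor IC50 used to derive Ki. At least three independent experiments.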

[3] = test system: Human immunodeficiency virus 1; assay: Antiviral activity against HIV-1 BAL infected in human macrophages assessed as reduction in p24 production at 1 uM treated for 1 hr prior to viral infection and measured after 5 days by ELISA; assay type: functional, organism-based; settings: Macrophage, time 5.0 day
Method in brief: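 Macrophages derived from PBMCs with M-CSF (100 ng/mL) for 6 days, plated at 1 × 10^5 cells/mL and stimulated 48 h with IL-2/PHA. Polybrene for 30 min, compound (10–1000 nM) for 1 h before HIV-1 BaL (p24 1000 pg/mL). p24 in supernatant and lysate measured by ELISA 5 days post-infection. ANOVA with Dunnett's test.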

Mu-type opioid receptor [4] = biological target: Mu-type opioid receptor (Homo sapiens, UniProt P35372); assay: Antagonist activity at human MOR transfected in CHO cells co-transfected with Gqi5 assessed as inhibition of DAMGO-induced calcium mobilization incubated for 15 mins prior to DAMGO addition and measured for 90 secs by Fluo-4AM dye based fluorescence analysis; assay type: functional, cell-based
Method in brief: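 Gqi5-transfected hMOR-CHO cells plated at 20,000/well and used 48 h after transfection. Loaded 30 min with Fluo-4 AM/probenecid in HBSS:HEPES, then ligands added for 15 min. IC50 from non-linear regression of peak heights. Three repeats.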

[5] = biological target: T1, C-C chemokine receptor type 5 (Homo sapiens, UniProt P51681); assay: Antagonist activity at CCR5 receptor in human MOLT4 cells transfected with Gqi5 assessed as inhibition of RANTES-induced calcium mobilization incubated for 15 mins prior to RANTES addition and measured for 120 secs by Fluo-4AM dye based fluorescence analysis; assay type: functional, cell-based, MOLT-4
Method in brief: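 CCR5-MOLT-4 cells transfected with Gqi5, assayed 48 h later at 25,000 cells/well. Fluo-4 AM/probenecid loading for 45 min, then ligands for 15 min. IC50 from non-linear regression of peak heights. Three repeats.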
Target sequence in this assay (P51681 whole entry): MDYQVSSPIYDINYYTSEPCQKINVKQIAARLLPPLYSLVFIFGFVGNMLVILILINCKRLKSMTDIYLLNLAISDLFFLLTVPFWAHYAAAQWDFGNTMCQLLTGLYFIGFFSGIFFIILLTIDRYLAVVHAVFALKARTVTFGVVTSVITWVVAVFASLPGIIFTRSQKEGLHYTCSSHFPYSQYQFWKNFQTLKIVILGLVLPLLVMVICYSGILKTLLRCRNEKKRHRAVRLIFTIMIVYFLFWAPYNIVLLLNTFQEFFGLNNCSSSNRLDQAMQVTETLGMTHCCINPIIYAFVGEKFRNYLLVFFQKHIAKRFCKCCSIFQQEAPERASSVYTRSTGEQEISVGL

[6] = test system: Human immunodeficiency virus 1; assay: Antiviral activity against HIV-1 BAL infected in human astrocytes assessed as reduction in p24 production at 10 to 1000 nM treated for 1 hr prior to viral infection and measured after 5 days by ELISA; assay type: functional, organism-based; settings: Astrocyte, dose 10-1000 nM, time 5.0 day
Method in brief: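 Primary human astrocytes plated at 1 × 10^5 cells/mL and stimulated 48 h with IL-2 (100 ng/mL) and PHA (5 µg/mL). Polybrene for 30 min, then compound at 10, 100, 1000 nM for 1 h before infection with HIV-1 BaL (p24 1000 pg/mL). p24 ELISA on supernatants and lysates at day 5.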

[7] = biological target: T1, C-C chemokine receptor type 5; assay: Agonist activity at CCR5 receptor in human MOLT4 cells transfected with Gqi5 assessed as calcium mobilization incubated for 15 mins by Fluo-4AM dye based fluorescence analysis; assay type: functional, cell-based; settings: MOLT-4
Method in brief: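 CCR5-MOLT-4 cells transfected with Gqi5, tested 48 h post-transfection at 25,000 cells/well in 50:1 HBSS:HEPES buffer. Fluo-4 AM with probenecid loaded for 45 min, then varying ligand concentrations added for 15 min. Fluorescence at 494/516 nm read for 120 s, with buffer alone added at 16 s in place of RANTES. Peak height taken as agonism read-out.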
Target sequence in this assay (P51681 whole entry, looked up): as the sequence (P51681 whole entry) above

[8] = test system: Human immunodeficiency virus 1; assay: Antiviral activity against HIV-1 BAL infected in human macrophages assessed as reduction in p24 production at 500 nM treated for 1 hr prior to viral infection and measured after 5 days by ELISA; assay type: functional, organism-based; settings: Macrophage, time 5.0 day
Method in brief: (§2)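 PBMCs were Ficoll-isolated from leukopak blood and grown in RPMI-1640 with 10% FBS; macrophages came from PBMCs given M-CSF 100 ng/mL for 6 days. Cells at 1 × 10^5/mL were stimulated with IL-2 (100 ng/mL) and PHA (5 µg/mL) for 48 h, then polybrene (2 µg/mL) for 30 min. Compound was added 1 h before R5 HIV-1 BaL (p24 1000 pg/mL). Supernatant and RIPA-lysate p24 were measured by ELISA at day 5.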

[9] = test system: Human immunodeficiency virus 1; assay: Antiviral activity against HIV-1 BAL infected in human PBMC assessed as reduction in p24 production at 500 nM treated for 1 hr prior to viral infection and measured after 5 days by ELISA; assay type: functional, organism-based; settings: time 5.0 day; method in brief: as §2
[10] = test system: Human immunodeficiency virus 1; assay: Antiviral activity against HIV-1 SF162 infected in human astrocytes assessed as reduction in viral invasion by measuring decrease in Tat protein expression at 100 nM treated prior to viral infection and measured after 18 hrs by luciferase based assay; assay type: functional, organism-based; settings: Astrocyte
Method in brief: (§3)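 Primary human astrocytes in 24-well plates transfected with pBlue3'LTR-luc. […] Uninfected cells served as negative control. After about 18–20 h, cells were PBS-rinsed and lysed, and Tat-driven luciferase was measured.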

[11] = test system: Human immunodeficiency virus 1; assay: Antiviral activity against HIV-1 SF162 infected in human astrocytes assessed as reduction in viral invasion by measuring decrease in Tat protein expression at 100 nM co-treated with morphine prior to viral infection and measured after 18 hrs by luciferase based assay; assay type: functional, organism-based; settings: Astrocyte; method in brief: as §3
CHO [12] = assay: Antagonist activity at CCR5 receptor in CHO cells co-expressing hMOR, CD4 and luciferase reporter assessed as inhibition of CD4-gp120 complex interaction with receptor dimer by measuring inhibition of cell-cell fusion process at 100 nM measured after co-incubation of CHO cells with HEK293 cells …; assay type: cell-based; settings: Cricetulus griseus, filed as antagonist, time 18.0 hrs
CHO [13] = assay: as above; assay type: cell-based; settings: Cricetulus griseus, filed as antagonist, time 18.0 hrs; remark: listed apart in the source
[14] = biological target: C-C chemokine receptor type 5 (Macaca mulatta, UniProt P61813); assay: Displacement of [125I]MIP-1alpha from CCR5 receptor in rhesus monkey membrane incubated for 120 mins by liquid scintillation counting analysis; assay type: cell membranes, Cell membrane
[15] = test system: Human immunodeficiency virus 1; assay: Antiviral activity against HIV-1 BAL infected in human PBMC assessed as reduction in p24 production at 10 to 1000 nM treated for 1 hr prior to viral infection and measured after 5 days by ELISA; assay type: functional, organism-based; settings: dose 10-1000 nM, time 5.0 day; method in brief: as §1
[16] = test system: Human immunodeficiency virus 1; assay: Antiviral activity against HIV-1 SF162 infected in human astrocytes assessed as reduction in viral invasion by measuring decrease in Tat protein expression at 100 nM treated prior to viral infection and measured after 18 hrs by luciferase based assay relative to maraviroc in presence of morphine; assay type: functional, Astrocyte
Method in brief: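 Primary human astrocytes carried the transfected pBlue3'LTR-luc reporter. […] Uninfected cells served as negative control. Lysates were taken about 18–20 h later after PBS rinses, and Tat expression was quantified by luciferase luminescence.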

CHO [17] = assay: Binding affinity to CCR5-hMOR heterodimer in CHO cells co-expressing CD4 and luciferase reporter assessed as inhibition of CD4-gp120 complex interaction with receptor dimer by measuring inhibition of cell-cell fusion process at 3000 nM measured after co-incubation of CHO cells with HEK293 cells …; assay type: cell-based; settings: time 18.0 hrs
CHO [18] = assay: as above; assay type: cell-based; settings: time 18.0 hrs; remark: listed apart in the source
[19] = test system: Human immunodeficiency virus 1; assay: Antiviral activity against HIV-1 SF162 infected in human astrocytes assessed as reduction in viral invasion by measuring decrease in Tat protein expression at 100 nM treated prior to viral infection and measured after 18 hrs by luciferase based assay relative to maraviroc; assay type: functional, Astrocyte
Method in brief: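 Primary human astrocytes in 24-well plates were transfected with the LTR-luciferase reporter pBlue3'LTR-luc. […] Uninfected cells served as negative control. After about 18–20 h, cells were PBS-rinsed and lysed, and luciferase activity was read as Tat expression.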

Sequence of Mu-type opioid receptor (Mus musculus, UniProt P42866) (P42866 whole entry): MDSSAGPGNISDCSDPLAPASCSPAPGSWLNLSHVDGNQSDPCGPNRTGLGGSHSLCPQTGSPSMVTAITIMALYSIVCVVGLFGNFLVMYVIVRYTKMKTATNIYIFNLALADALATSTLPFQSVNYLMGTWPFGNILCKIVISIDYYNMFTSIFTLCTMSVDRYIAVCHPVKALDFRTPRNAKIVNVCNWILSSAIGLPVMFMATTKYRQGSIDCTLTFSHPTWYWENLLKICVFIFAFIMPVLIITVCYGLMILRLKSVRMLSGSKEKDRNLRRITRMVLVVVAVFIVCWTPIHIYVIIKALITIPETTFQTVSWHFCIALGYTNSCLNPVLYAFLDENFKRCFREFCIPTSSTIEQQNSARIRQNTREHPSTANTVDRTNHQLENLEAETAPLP
Sequence of Mu-type opioid receptor (Homo sapiens, UniProt P35372) (P35372 whole entry): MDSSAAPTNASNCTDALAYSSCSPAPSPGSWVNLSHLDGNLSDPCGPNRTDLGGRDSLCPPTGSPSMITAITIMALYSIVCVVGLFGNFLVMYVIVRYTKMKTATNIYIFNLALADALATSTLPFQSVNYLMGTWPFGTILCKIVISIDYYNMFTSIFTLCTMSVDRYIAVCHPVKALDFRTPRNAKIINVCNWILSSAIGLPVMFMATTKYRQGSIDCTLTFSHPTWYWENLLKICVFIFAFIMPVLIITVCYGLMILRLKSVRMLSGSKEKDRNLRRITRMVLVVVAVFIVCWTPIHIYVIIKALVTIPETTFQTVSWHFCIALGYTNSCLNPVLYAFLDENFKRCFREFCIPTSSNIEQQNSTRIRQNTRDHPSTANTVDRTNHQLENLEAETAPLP

Structure (SMILES): Cc1nnc(C(C)C)n1[C@H]1C[C@H]2CC[C@@H](C1)N2CC[C@H](NC(=O)C1CCC(F)(F)CC1)c1ccc(NC(=O)COCC(=O)NCCCCCCCCCNC(=O)COCC(=O)N[C@@H]2CC[C@@]3(O)[C@H]4Cc5ccc(O)c6c5[C@@]3(CCN4CC3CC3)[C@H]2O6)cc1
Activity [1]: Active
Ki (Mu-type opioid receptor [2]): 6.49 nM
Activity [3]: Active
IC50 (Mu-type opioid receptor [4]): 21.9 nM
IC50 [5]: 543 nM
Activity [6]: Active
Activity [7]: inactive

Structure (SMILES): CNC(=O)COCC(=O)NCCCCCNC(=O)COCC(=O)N[C@@H]1CC[C@@]2(O)[C@H]3Cc4ccc(O)c5c4[C@@]2(CCN3CC2CC2)[C@H]1O5
Ki (Mu-type opioid receptor [2]): 0.78 nM
IC50 (Mu-type opioid receptor [4]): 92.1 nM

Structure (SMILES): Cc1nnc(C(C)C)n1[C@H]1C[C@H]2CC[C@@H](C1)N2CC[C@H](NC(=O)C1CCC(F)(F)CC1)c1ccccc1
Activity [8]: Active
Activity [9]: Active
Activity [10]: Active
Activity [11]: inactive
Activity (CHO [12]): Active
Activity (CHO [13]): Active

IC50 [5]: 392 nM
Activity [7]: inactive
Structure (SMILES): CNC(=O)COCC(=O)NCCCCCCCCCNC(=O)COCC(=O)Nc1ccc([C@H](CCN2[C@@H]3CC[C@H]2C[C@@H](n2c(C)nnc2C(C)C)C3)NC(=O)C2CCC(F)(F)CC2)cc1

Structure (SMILES): CNC(=O)COCC(=O)NCCCCCCCCCNC(=O)COCC(=O)N[C@@H]1CC[C@@]2(O)[C@H]3Cc4ccc(O)c5c4[C@@]2(CCN3CC2CC2)[C@H]1O5
Ki (Mu-type opioid receptor [2]): 1.11 nM
IC50 (Mu-type opioid receptor [4]): 41.4 nM

Structure (SMILES): CNC(=O)COCC(=O)NCCCCCCCNC(=O)COCC(=O)Nc1ccc([C@H](CCN2[C@@H]3CC[C@H]2C[C@@H](n2c(C)nnc2C(C)C)C3)NC(=O)C2CCC(F)(F)CC2)cc1
Ki [14]: 151 nM
IC50 [5]: 622 nM
Activity [7]: inactive

Structure (SMILES): CNC(=O)COCC(=O)NCCCCCCCNC(=O)COCC(=O)N[C@@H]1CC[C@@]2(O)[C@H]3Cc4ccc(O)c5c4[C@@]2(CCN3CC2CC2)[C@H]1O5
Ki (Mu-type opioid receptor [2]): 9.2 nM

IC50 [5]: 948 nM
Activity [7]: inactive
Structure (SMILES): CNC(=O)COCC(=O)NCCCCCNC(=O)COCC(=O)Nc1ccc([C@H](CCN2[C@@H]3CC[C@H]2C[C@@H](n2c(C)nnc2C(C)C)C3)NC(=O)C2CCC(F)(F)CC2)cc1

IC50 [5]: 129 nM
Activity [7]: inactive
Structure (SMILES): CNC(=O)COCC(=O)NCCCCCCCNC(=O)COCC(=O)Nc1cccc([C@H](CCN2[C@@H]3CC[C@H]2C[C@@H](n2c(C)nnc2C(C)C)C3)NC(=O)C2CCC(F)(F)CC2)c1

Structure (SMILES): Cc1nnc(C(C)C)n1[C@H]1C[C@H]2CC[C@@H](C1)N2CC[C@H](NC(=O)C1CCC(F)(F)CC1)c1cccc(NC(=O)COCC(=O)NCCCCCCCNC(=O)COCC(=O)N[C@@H]2CC[C@@]3(O)[C@H]4Cc5ccc(O)c6c5[C@@]3(CCN4CC3CC3)[C@H]2O6)c1
Ki (Mu-type opioid receptor [2]): 10 nM
IC50 (Mu-type opioid receptor [4]): 17.1 nM
IC50 [5]: 1340 nM
Activity [7]: inactive

Structure (SMILES): Cc1nnc(C(C)C)n1[C@H]1C[C@H]2CC[C@@H](C1)N2CC[C@H](NC(=O)C1CCC(F)(F)CC1)c1ccc(NC(=O)COCC(=O)NCCCCCNC(=O)COCC(=O)N[C@@H]2CC[C@@]3(O)[C@H]4Cc5ccc(O)c6c5[C@@]3(CCN4CC3CC3)[C@H]2O6)cc1
Activity [15]: inactive
Ki (Mu-type opioid receptor [2]): 3.8 nM
Activity [3]: inactive
IC50 (Mu-type opioid receptor [4]): 21.8 nM
IC50 [5]: 2410 nM
Activity [6]: Active
Activity [7]: inactive

Structure (SMILES): Cc1nnc(C(C)C)n1[C@H]1C[C@H]2CC[C@@H](C1)N2CC[C@H](NC(=O)C1CCC(F)(F)CC1)c1ccc(NC(=O)COCC(=O)NCCCCCCCNC(=O)COCC(=O)N[C@@H]2CC[C@@]3(O)[C@H]4Cc5ccc(O)c6c5[C@@]3(CCN4CC3CC3)[C@H]2O6)cc1
Activity [15]: Active
Ki (Mu-type opioid receptor [2]): 3.24 nM
Ki [14]: 239 nM
Activity [10]: Active
fold change (FC) [16]: 7
Activity [3]: Active
Activity (CHO [17]): Active
IC50 (Mu-type opioid receptor [4]): 40 nM
Activity [11]: Active
Activity (CHO [18]): Active
fold change (FC) [19]: 3.3
IC50 [5]: 126 nM
Activity [6]: Active
Activity [7]: inactive
